# Measurements from ChEMBL document CHEMBL4715813, “Allicin-inspired pyridyl disulfides as antimicrobial agents for multidrug-resistant Staphylococcus aureus” (Eur J Med Chem, 2018).
# Activity calls are given as the source filed them. The rule behind the calls is not given here.
# Columns and labels:
# Staphylococcus aureus [1] = assay: Antibacterial activity against vancomycin-intermediate resistant Staphylococcus aureus Mu50 ATCC 700699 assessed as bacterial growth inhibition by measuring fold increase in MIC between 5 to 7 passages by broth dilution method; type: functional
# Enterobacter cloacae = assay: Antibacterial activity against Enterobacter cloacae ATCC 23355 assessed as zone of inhibition by disc diffusion method; type: functional
# Escherichia coli = assay: Antibacterial activity against beta-lactam resistant Escherichia coli BAA 2326 assessed as zone of inhibition by disc diffusion method; type: functional
# Staphylococcus aureus [2] = assay: Synergistic antibacterial activity against methicillin-resistant Staphylococcus aureus ATCC 43300 in presence of vancomycin by disc diffusion method; type: functional, organism-based
# Bacillus anthracis = assay: Antibacterial activity against Bacillus anthracis Sterne 34F2 assessed as zone of inhibition by disc diffusion method; type: functional
# Enterococcus faecium = assay: Antibacterial activity against vancomycin-resistant Enterococcus faecium ATCC 700221 assessed as zone of inhibition by disc diffusion method; type: functional
# Staphylococcus aureus [3] = assay: Antibacterial activity against community acquired methicillin-resistant Staphylococcus aureus BAA 1747 assessed as zone of inhibition by disc diffusion method; type: functional
# Staphylococcus aureus [4] = assay: Antibacterial activity against vancomycin-intermediate resistant Staphylococcus aureus Mu50 ATCC 700699 assessed as zone of inhibition by disc diffusion method; type: functional
# [5] = tested on: Staphylococcus epidermidis; assay: Antibacterial activity against Staphylococcus epidermidis ATCC 14990 assessed as zone of inhibition by disc diffusion method; type: functional
# Acinetobacter baumannii = assay: Antibacterial activity against Acinetobacter baumannii ATCC 19606 assessed as zone of inhibition by disc diffusion method; type: functional
# Staphylococcus aureus [6] = assay: Bactericidal activity against methicillin-susceptible Staphylococcus aureus ATCC 25923 assessed as bacterial killing incubated for over night; type: functional
# In short: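 5 μL from each well was spotted on agar and incubated overnight. MBC was taken as the lowest concentration with no visible growth.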
# Staphylococcus aureus [7] = assay: Antibacterial activity against linezolid-resistant Staphylococcus aureus assessed as bacterial growth inhibition incubated for 20 hrs by broth dilution method; type: functional
# In short: (§1)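 Broth microdilution: 0.5 McFarland suspension from an overnight culture, diluted 1:100 in cation-adjusted Mueller Hinton broth (CAMHB), given serial dilutions of test agent for 20 h at 37 °C. MIC is the lowest concentration with no visible growth.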
# Staphylococcus aureus [8] = assay: Bactericidal activity against heterogeneous vancomycin-intermediate Staphylococcus aureus Mu3 ATCC 700698 assessed as bacterial killing incubated for over night; type: functional
# In short: (§2)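 For MBC, 5 μL from each well was spotted on agar and incubated overnight; MBC is the lowest concentration with no visible growth. Ratio taken as MBC over MIC.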
# Staphylococcus aureus [9] = assay: Ratio of MBC to MIC against heterogeneous vancomycin-intermediate Staphylococcus aureus Mu3 ATCC 700698; type: functional; in short: as §2
# Staphylococcus aureus [10] = assay: Antibacterial activity against vancomycin-intermediate resistant Staphylococcus aureus Mu50 ATCC 700699 assessed as bacterial growth inhibition incubated for 20 hrs by broth dilution method; type: functional; in short: as §1
# Staphylococcus aureus [11] = assay: Bactericidal activity against vancomycin-intermediate resistant Staphylococcus aureus Mu50 ATCC 700699 assessed as bacterial killing incubated for over night; type: functional; in short: as §2
# Staphylococcus aureus [12] = assay: Ratio of MBC to MIC against vancomycin-intermediate resistant Staphylococcus aureus Mu50 ATCC 700699; type: functional; in short: as §2
# Staphylococcus aureus [13] = assay: Antibacterial activity against vancomycin-resistant Staphylococcus aureus HIP11714 assessed as inhibition of bacterial growth incubated for 20 hrs by broth microdilution method; type: functional; conditions: HIP11714, 20 h; in short: as §1
# Staphylococcus aureus [14] = assay: Antibacterial activity against vancomycin-intermediate Staphylococcus aureus clinical isolate 12 assessed as bacterial growth inhibition after 20 hrs by broth microdilution assay; type: functional; in short: as §1
# Staphylococcus aureus [15] = assay: Antibacterial activity against methicillin-susceptible Staphylococcus aureus ATCC 25923 in presence of glutathione; type: functional
# In short: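 Broth microdilution MIC: a 0.5 McFarland suspension from overnight culture was diluted 1:100 in cation-adjusted Mueller Hinton broth supplemented with glutathione 100 μM. It was exposed to serial dilutions for 20 h at 37 °C. MIC was taken as the lowest concentration with no visible growth.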
# Staphylococcus aureus [16] = assay: Antibacterial activity against methicillin-susceptible Staphylococcus aureus ATCC 25923 in presence of 10% v/v serum; type: functional
# MDA-MB-231 = assay: Cytotoxicity against human MDA-MB-231 cells assessed as reduction in cell viability after 72 hrs by MTT assay; type: cell-based; conditions: MDA-MB-231, 72 h
# In short: (§3)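 MTT viability: MDA-MB-231 and HepG2 cells (kept in DMEM with 10% FBS) were seeded at 5000/well and allowed to adhere overnight. They were exposed to 0.001–100 μM for 72 h, then given MTT 1 mg/mL in PBS pH 7.4 for 2 h. Formazan was dissolved in DMSO and A570 read. IC50 was taken from dose-response curves.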
# HepG2 = assay: Cytotoxicity against human HepG2 cells assessed as reduction in cell viability after 72 hrs by MTT assay; type: cell-based; conditions: HepG2, 72 h; in short: as §3
# Staphylococcus aureus [17] = assay: Antibacterial activity against methicillin-susceptible Staphylococcus aureus ATCC 25923 assessed as delayed bacterial proliferation at 0.5 times of MIC for 15 hrs; type: functional, organism-based
# Staphylococcus aureus [18] = assay: Bacteriostatic activity against methicillin-susceptible Staphylococcus aureus ATCC 25923 assessed as reduction in glucose metabolism measured at 0.5 hr interval for 15 hrs by phenol red based microplate reader assay; type: functional, organism-based
# In short: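 Glucose acidification: an OD600 1.0 suspension of S. aureus […] in HBSS was mixed with phenol red (70 μM stock) and test agent added from a 2 mM stock. Controls were DMSO vehicle and water. OD560 was read every 0.5 h for 15 h at 37 °C.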
# Staphylococcus aureus [19] = assay: Induction of membrane permeabilization in methicillin-susceptible Staphylococcus aureus ATCC 25923 assessed as cell viability at 1 to 5 times of MIC incubated for 5 mins by SYTO9 and PI staining based fluorescence assay; type: functional, organism-based
# In short: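 S. aureus […] was grown to OD600 0.4 in LB, washed with PBS and resuspended in 100 mM potassium phosphate pH 7.0 with 5 mM MgSO4. […] Controls were DMSO 5% and nisin 25 μg/mL. SYTO 9/propidium iodide staining ran 15 min at r.t. in the dark, and the green/red ratio (ex 485; em 535/595 nm) was read. Data are mean ± SEM, n = 3.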
# Staphylococcus aureus [20] = assay: Disruption of membrane potential in Staphylococcus aureus after 15 to 30 mins by DiOC2(3) probe based flow cytometric anlaysis; type: functional, organism-based; conditions: time 15-30 min
# In short: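 An overnight S. aureus culture was diluted 1:100 in LB, shaken 2 h at 37 °C, then diluted to a final 1:200. Cells were treated with 3–30 μM, DMSO 2% vehicle or CCCP at 37 °C with shaking. At 15 and 30 min, samples were stained 20 min with DiOC2(3). Flow cytometry used ex 488 nm, green 530/30 and red 585/42, reported as red/green ratio (mean ± SEM).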
# Staphylococcus aureus [21] = assay: Antibacterial activity against heterogeneous vancomycin-intermediate Staphylococcus aureus Mu3 ATCC 700698 assessed as bacterial growth inhibition measured between 5 to 7 passages by broth dilution method; type: functional
# In short: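 Serial passage with hVISA Mu3, VISA and VRSA strains grown at 0.5× MIC of agent (± equimolar vancomycin). […] MIC was read visually at each passage.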
# Staphylococcus aureus [22] = assay: Antibacterial activity against vancomycin-resistant Staphylococcus aureus HIP11714 assessed as bacterial growth inhibition by measuring fold increase in MIC between 5 to 7 passages by broth dilution method; type: functional
structure (smiles),measurement,setting,value
CCCCCCCCSSc1ccccn1,fold change (FC),Staphylococcus aureus [1],>2
same,diameter of the inhibition zone (DIZ),Enterobacter cloacae,0 mm
same,diameter of the inhibition zone (DIZ),Escherichia coli,0 mm
same,Activity,Staphylococcus aureus [2],Active
same,diameter of the inhibition zone (DIZ),Bacillus anthracis,48 mm
same,diameter of the inhibition zone (DIZ),Enterococcus faecium,12 mm
same,diameter of the inhibition zone (DIZ),Staphylococcus aureus [3],30 mm
same,diameter of the inhibition zone (DIZ),Staphylococcus aureus [4],43 mm
same,diameter of the inhibition zone (DIZ),[5],46 mm
same,diameter of the inhibition zone (DIZ),Acinetobacter baumannii,0 mm
same,MBC,Staphylococcus aureus [6],> 50 µM
same,MIC,Staphylococcus aureus [7],25 µM
same,MBC,Staphylococcus aureus [8],> 50 µM
same,Ratio,Staphylococcus aureus [9],>4
same,MIC,Staphylococcus aureus [10],3.13 µM
same,MBC,Staphylococcus aureus [11],25 µM
same,Ratio,Staphylococcus aureus [12],8
same,MIC,Staphylococcus aureus [13],6.25 µM
same,MIC50,Staphylococcus aureus [14],12.5 µM
same,MIC90,Staphylococcus aureus [14],12.5 µM
same,MIC,Staphylococcus aureus [15],50 µM
same,MIC,Staphylococcus aureus [16],25 µM
same,IC50,MDA-MB-231,74.9 µM
same,IC50,HepG2,≥ 100 µM
same,Activity,Staphylococcus aureus [17],Active
same,Activity,Staphylococcus aureus [18],Active
same,Activity,Staphylococcus aureus [19],inactive
same,Activity,Staphylococcus aureus [20],Dose-dependent effect
same,MIC,Staphylococcus aureus [21],> 50 µM
same,fold change (FC),Staphylococcus aureus [22],>2
